From ChEMBL document CHEMBL4002604, “Evaluation of biological properties of 3,3',4,4'-benzophenonetetracarboxylic dianhydride derivatives and their ability to inhibit hexokinase activity” (2017)

Columns and labels:
P19 [1] = experiment: Cytotoxicity against differentiated mouse P19 cells assessed as mitochondrial superoxide anion level at 100 uM after 24 hrs by MitoSox dye based fluorescence assay relative to control; type: functional
How it was run: (§1)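 Undifferentiated (P19SCs) or differentiated (P19dCs) P19 cells incubated 24 or 72 h with 1 or 100 µM. Mitochondrial membrane potential and mitochondrial superoxide levels measured and expressed relative to untreated control. Means ± SD from 4 independent measurements, at least 4 repeats each. Significance at p<0.05.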

P19 [2] = experiment: Cytotoxicity against differentiated mouse P19 cells assessed as cell mass at 1 to 100 uM after 72 hrs by SRB assay relative to control; type: functional
How it was run: (§2)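 Cell mass by SRB assay in P19 cells (CRL-1825), either undifferentiated (P19SCs) or differentiated (P19dCs). Cells exposed to 1, 10 or 100 µM for 24, 48 or 72 h. Values expressed relative to untreated control. Means ± SD from at least 4 independent measurements, 6 repeats each. Significance vs control at p<0.05.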

[3] = target: T1, Hexokinase-2 (Mus musculus) (UniProt O08528); experiment: Potency index, ratio of compound effect to 2-DG effect for inhibition of HK2 in mouse undifferentiated P19 cells
T1 sequence (whole entry): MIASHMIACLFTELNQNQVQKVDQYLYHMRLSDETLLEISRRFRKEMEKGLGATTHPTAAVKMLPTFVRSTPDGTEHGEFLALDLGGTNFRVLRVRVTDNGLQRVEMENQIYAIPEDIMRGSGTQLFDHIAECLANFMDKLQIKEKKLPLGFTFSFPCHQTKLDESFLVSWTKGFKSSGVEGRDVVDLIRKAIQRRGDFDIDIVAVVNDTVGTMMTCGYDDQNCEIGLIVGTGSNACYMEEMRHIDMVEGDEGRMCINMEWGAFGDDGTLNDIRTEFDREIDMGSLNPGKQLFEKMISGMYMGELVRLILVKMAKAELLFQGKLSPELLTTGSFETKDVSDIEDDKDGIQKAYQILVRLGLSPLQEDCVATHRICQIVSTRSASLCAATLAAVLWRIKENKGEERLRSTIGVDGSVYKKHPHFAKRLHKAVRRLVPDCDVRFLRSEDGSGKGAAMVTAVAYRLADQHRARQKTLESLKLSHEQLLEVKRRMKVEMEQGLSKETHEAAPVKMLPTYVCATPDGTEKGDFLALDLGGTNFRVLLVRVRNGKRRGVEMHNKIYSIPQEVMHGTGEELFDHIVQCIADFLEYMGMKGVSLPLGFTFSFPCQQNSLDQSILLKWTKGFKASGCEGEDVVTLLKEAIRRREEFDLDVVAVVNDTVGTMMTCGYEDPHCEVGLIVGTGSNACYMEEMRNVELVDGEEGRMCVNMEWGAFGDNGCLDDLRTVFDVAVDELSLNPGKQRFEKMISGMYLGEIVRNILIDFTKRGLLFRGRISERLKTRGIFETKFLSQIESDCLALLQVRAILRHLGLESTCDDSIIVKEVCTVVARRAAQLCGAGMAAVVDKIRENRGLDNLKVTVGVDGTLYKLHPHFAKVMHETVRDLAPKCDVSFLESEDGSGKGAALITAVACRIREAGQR

P19 [4] = experiment: Cytotoxicity against differentiated mouse P19 cells assessed as metabolic activity at 1 to 100 uM after 72 hrs by resazurin assay relative to control; type: functional
How it was run: (§3)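 Metabolic activity by resazurin reduction in undifferentiated (P19SCs) or differentiated (P19dCs) P19 cells. Exposure to 1, 10 or 100 µM for 24, 48 or 72 h. Read-out relative to untreated control. Significance vs control at p<0.05.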

P19 [5] = experiment: Cytotoxicity against undifferentiated mouse P19 cells assessed as mitochondrial membrane potential at 100 uM after 72 hrs by TMRF dye based fluorescence assay relative to control; type: functional; how it was run: as §1
P19 [6] = experiment: Cytotoxicity against undifferentiated mouse P19 cells assessed as mitochondrial superoxide anion level at 100 uM after 72 hrs by MitoSox dye based fluorescence assay relative to control; type: functional; how it was run: as §1
P19 [7] = experiment: Cytotoxicity against differentiated mouse P19 cells assessed as mitochondrial membrane potential at 1 uM after 72 hrs by TMRF dye based fluorescence assay relative to control; type: functional; how it was run: as §1
P19 [8] = experiment: Cytotoxicity against undifferentiated mouse P19 cells assessed as metabolic activity at 1 to 100 uM after 72 hrs by resazurin assay relative to control; type: functional; how it was run: as §3
P19 [9] = experiment: Cytotoxicity against differentiated mouse P19 cells assessed as mitochondrial membrane potential at 100 uM after 24 hrs by TMRF dye based fluorescence assay relative to control; type: functional; how it was run: as §1
P19 [10] = experiment: Cytotoxicity against differentiated mouse P19 cells assessed as mitochondrial membrane potential at 1 uM after 24 hrs by TMRF dye based fluorescence assay relative to control; type: functional; how it was run: as §1
P19 [11] = experiment: Cytotoxicity against undifferentiated mouse P19 cells assessed as mitochondrial superoxide anion level at 1 uM after 24 hrs by MitoSox dye based fluorescence assay relative to control; type: functional; how it was run: as §1
P19 [12] = experiment: Cytotoxicity against differentiated mouse P19 cells assessed as cell mass at 1 to 100 uM after 24 hrs by SRB assay relative to control; type: functional; how it was run: as §2

O=C(c1ccc2c(c1)C(=O)N(c1cccc(O)c1)C2=O)c1ccc2c(c1)C(=O)N(c1cccc(O)c1)C2=O
Activity (P19 [1]): 117.4%
Activity (P19 [2]): 71.9%
Ratio [3]: > 500
Activity (P19 [4]): 91.5%
Activity (P19 [5]): 131.1%
Activity (P19 [6]): 108.3%
Activity (P19 [7]): 87.8%
Activity (P19 [8]): 59.8%
Activity (P19 [9]): 96.4%
Activity (P19 [10]): 94.5%
Activity (P19 [11]): 83.2%
Activity (P19 [12]): 100%
